In ChEMBL document CHEMBL4145646, “Macrophilones from the Marine Hydroid Macrorhynchia philippina Can Inhibit ERK Cascade Signaling” (J Nat Prod, 2018):
Calls of active or inactive are those of the source. The rule behind the calls is not given here.

How the values were obtained:
COLO 205 [1] = test: Effect on total C-Raf level in human COLO205 cells harboring B-Raf V600E mutant at 1 to 10measured after 18 hrs by Western blot analysis; assay type: functional, cell-based
In short: (§1)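 Colo205 cells grown at 37 °C, 5% CO2 in RPMI-1640 with 10% FBS and 2 mM L-glutamine. Compounds added in DMSO (final 0.1% v/v), vehicle-only controls. Cells washed twice in ice-cold PBS, lysed in RIPA buffer (pH 8.0, with protease and phosphatase inhibitors). Lysates clarified, equalized for protein, then immunoblotted for B-Raf, C-Raf, ERK2, MEK1, pS217/221-MEK and pT202/Y204-ERK.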

COLO 205 [2] = test: Effect on total MEK level in human COLO205 cells harboring B-Raf V600E mutant at 1 to 10measured after 18 hrs by Western blot analysis; assay type: functional, cell-based; in short: as §1
COLO 205 [3] = test: Effect on total ERK level in human COLO205 cells harboring B-Raf V600E mutant at 1 to 10measured after 18 hrs by Western blot analysis; assay type: functional, cell-based; in short: as §1
COLO 205 [4] = test: Effect on total B-Raf level in human COLO205 cells harboring B-Raf V600E mutant at 1 to 10measured after 18 hrs by Western blot analysis; assay type: functional, cell-based; in short: as §1
[5] = target: T1, Dual specificity mitogen-activated protein kinase kinase; MEK1/2 (Homo sapiens) (UniProt P36507+Q02750); test: Inhibition of MEK phosphorylation in human COLO205 cells harboring B-Raf V600E mutant at 1 to 10 uM after 18 hrs by Western blot analysis; assay type: cell-based; in short: as §1
T1 sequence (P36507 whole entry, looked up): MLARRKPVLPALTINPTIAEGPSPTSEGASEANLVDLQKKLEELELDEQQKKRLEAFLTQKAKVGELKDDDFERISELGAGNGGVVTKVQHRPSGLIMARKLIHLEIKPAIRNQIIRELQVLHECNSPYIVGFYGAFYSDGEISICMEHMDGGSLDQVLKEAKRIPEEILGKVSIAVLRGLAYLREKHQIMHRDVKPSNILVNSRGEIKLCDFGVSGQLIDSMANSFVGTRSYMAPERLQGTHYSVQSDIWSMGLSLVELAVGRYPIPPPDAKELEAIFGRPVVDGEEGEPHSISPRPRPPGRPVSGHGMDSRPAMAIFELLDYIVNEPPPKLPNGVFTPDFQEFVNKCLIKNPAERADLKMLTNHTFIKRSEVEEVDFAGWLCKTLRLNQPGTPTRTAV
T1 sequence (Q02750 whole entry, looked up): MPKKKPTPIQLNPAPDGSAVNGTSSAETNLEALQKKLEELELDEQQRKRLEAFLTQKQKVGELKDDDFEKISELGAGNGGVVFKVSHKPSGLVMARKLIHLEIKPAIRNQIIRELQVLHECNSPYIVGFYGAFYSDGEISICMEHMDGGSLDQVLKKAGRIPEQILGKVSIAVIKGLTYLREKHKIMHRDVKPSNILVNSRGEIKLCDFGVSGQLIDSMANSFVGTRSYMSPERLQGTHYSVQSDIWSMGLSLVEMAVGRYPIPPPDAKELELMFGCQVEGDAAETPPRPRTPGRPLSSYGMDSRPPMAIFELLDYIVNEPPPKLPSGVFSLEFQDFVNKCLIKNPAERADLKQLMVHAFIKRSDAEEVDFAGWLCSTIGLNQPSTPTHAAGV

[6] = target: T1, Dual specificity mitogen-activated protein kinase kinase; MEK1/2 (Homo sapiens); test: Increase in MEK phosphorylation in human COLO205 cells harboring B-Raf V600E mutant at 1 uM after 18 hrs by Western blot analysis; assay type: cell-based; in short: as §1
[7] = target: RAF proto-oncogene serine/threonine-protein kinase (Homo sapiens) (UniProt P04049); test: Inhibition of C-Raf (unknown origin) at 10 uM using inactive MEK as substrate pretreated for 20 mins followed by substrate addition and measured after 30 mins in presence of [gamma32P]ATP by autoradiography
Sequence of RAF proto-oncogene serine/threonine-protein kinase (Homo sapiens) (P04049 whole entry): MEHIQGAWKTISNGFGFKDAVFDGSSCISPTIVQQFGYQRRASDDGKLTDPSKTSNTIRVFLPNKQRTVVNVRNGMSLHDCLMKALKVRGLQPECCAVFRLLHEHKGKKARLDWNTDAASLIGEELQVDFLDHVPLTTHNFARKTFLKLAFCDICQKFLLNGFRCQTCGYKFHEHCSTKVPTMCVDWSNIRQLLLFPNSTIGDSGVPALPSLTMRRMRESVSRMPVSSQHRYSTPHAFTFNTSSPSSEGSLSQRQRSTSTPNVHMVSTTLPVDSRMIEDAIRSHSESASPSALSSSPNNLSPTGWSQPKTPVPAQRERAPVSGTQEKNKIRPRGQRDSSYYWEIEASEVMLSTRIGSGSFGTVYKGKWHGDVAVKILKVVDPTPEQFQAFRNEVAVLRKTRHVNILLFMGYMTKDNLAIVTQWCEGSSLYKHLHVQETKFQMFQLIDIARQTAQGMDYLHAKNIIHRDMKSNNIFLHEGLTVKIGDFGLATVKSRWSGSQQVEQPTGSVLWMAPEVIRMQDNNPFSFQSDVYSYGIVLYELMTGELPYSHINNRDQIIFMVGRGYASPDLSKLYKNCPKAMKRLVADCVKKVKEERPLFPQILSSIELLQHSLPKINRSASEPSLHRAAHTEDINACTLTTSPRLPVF

[8] = target: Dual specificity mitogen-activated protein kinase kinase 1 (Homo sapiens) (UniProt Q02750); test: Inhibition of wild-type MEK1 (unknown origin) at 10 uM using inactive ERK2 as substrate pretreated for 20 mins followed by substrate addition and measured after 30 mins in presence of [gamma32P]ATP by autoradiography
Sequence of Dual specificity mitogen-activated protein kinase kinase 1 (Homo sapiens) (Q02750 whole entry): as the sequence (Q02750 whole entry, looked up) above

Homo sapiens = species: Homo sapiens; test: Inhibition of ERK (unknown origin)
[9] = target: Serine/threonine-protein kinase B-raf (Homo sapiens) (UniProt P15056); test: Inhibition of B-Raf (unknown origin) at 10 uM using inactive MEK as substrate pretreated for 20 mins followed by substrate addition and measured after 30 mins in presence of [gamma32P]ATP by autoradiography
Sequence of Serine/threonine-protein kinase B-raf (Homo sapiens) (P15056 whole entry): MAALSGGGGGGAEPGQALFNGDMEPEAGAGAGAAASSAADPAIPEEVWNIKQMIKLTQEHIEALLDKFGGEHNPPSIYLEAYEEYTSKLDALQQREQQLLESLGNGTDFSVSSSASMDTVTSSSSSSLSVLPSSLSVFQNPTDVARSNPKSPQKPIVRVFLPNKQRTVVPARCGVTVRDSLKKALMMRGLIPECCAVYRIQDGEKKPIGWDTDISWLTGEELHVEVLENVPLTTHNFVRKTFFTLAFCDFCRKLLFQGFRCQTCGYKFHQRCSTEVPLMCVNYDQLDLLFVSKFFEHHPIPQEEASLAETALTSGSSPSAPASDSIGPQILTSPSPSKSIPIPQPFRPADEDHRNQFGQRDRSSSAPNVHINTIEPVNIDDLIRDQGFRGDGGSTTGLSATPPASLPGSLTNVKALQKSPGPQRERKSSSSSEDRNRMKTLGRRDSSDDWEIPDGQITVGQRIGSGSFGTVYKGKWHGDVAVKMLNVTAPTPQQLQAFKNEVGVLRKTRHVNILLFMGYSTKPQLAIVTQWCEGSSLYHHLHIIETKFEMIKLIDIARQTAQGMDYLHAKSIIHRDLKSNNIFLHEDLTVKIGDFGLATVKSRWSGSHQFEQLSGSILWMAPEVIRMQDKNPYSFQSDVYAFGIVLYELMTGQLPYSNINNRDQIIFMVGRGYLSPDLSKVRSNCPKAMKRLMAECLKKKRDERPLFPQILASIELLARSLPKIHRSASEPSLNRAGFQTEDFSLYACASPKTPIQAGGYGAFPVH

COLO 205 [10] = test: Down regulation of total ERK level in human COLO205 cells harboring B-Raf V600E mutant at 1 to 10 uM measured after 18 hrs by Western blot analysis; assay type: functional, cell-based; in short: as §1
[11] = test system: Serine/threonine-protein kinase B-raf (Homo sapiens), P15056 [V600E]; test: Increase in ERK phosphorylation in human COLO205 cells harboring B-Raf V600E mutant at 1 uM after 18 hrs by Western blot analysis; assay type: cell-based; in short: as §1
Sequence of Serine/threonine-protein kinase B-raf (Homo sapiens), P15056 [V600E] (P15056 whole entry V600E): as the sequence (P15056 whole entry) above, with V600E counted along it

COLO 205 [12] = test: Growth inhibition of human COLO205 cells harboring B-Raf V600E mutant after 48 hrs by sulforhodamine B assay; assay type: functional, cell-based
In short: (§2)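 Tested in the NCI-60 human tumor cell line screen as DMSO solutions. Results analyzed with CellMiner bioinformatics tools.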

SK-MEL-5 = test: Growth inhibition of human SK-MEL-5 cells harboring B-Raf V600E mutant after 48 hrs by sulforhodamine B assay; assay type: functional, cell-based; in short: as §2
Malme-3M = test: Growth inhibition of human MALME-3M cells harboring B-Raf V600E mutant after 48 hrs by sulforhodamine B assay; assay type: functional, cell-based; in short: as §2
MDA-MB-435 = test: Growth inhibition of human MDA-MB-435 cells harboring B-Raf V600E mutant after 48 hrs by sulforhodamine B assay; assay type: functional, cell-based; in short: as §2

Structure (SMILES) | Activity (COLO 205 [1]) | Activity (COLO 205 [2]) | Activity (COLO 205 [3]) | Activity (COLO 205 [4]) | inhibition [5] | Activity [6] | inhibition [7] | inhibition [8] | inhibition (Homo sapiens) | inhibition [9] | Activity (COLO 205 [10]) | Activity [11] | growth inhibition (GI) (COLO 205 [12]) | growth inhibition (GI) (SK-MEL-5) | growth inhibition (GI) (Malme-3M) | growth inhibition (GI) (MDA-MB-435)
CN(C)CCOc1ccc(-c2nc(-c3ccc4c(c3)CC/C4=N/O)c(-c3ccncc3)[nH]2)cc1 | inactive | inactive | inactive | inactive | Active | – | – | – | – | – | – | – | – | – | – | –
N=C1C2=C(NCC[S+]2[O-])C(=O)c2[nH]cc(CO)c21 (stereo unspecified) | – | – | – | – | – | Active | inactive | inactive | inactive | inactive | inactive | – | – | – | – | –
N=C1C2=C(NCCS2)C(=O)c2[nH]cc(CO)c21 | – | – | – | – | – | Active | inactive | inactive | inactive | inactive | inactive | Active | Active | Active | Active | Active
CSC1=C(N)C(=O)c2[nH]cc(CO)c2C1=N | – | – | – | – | – | – | inactive | inactive | inactive | inactive | inactive | – | Active | Active | Active | Active
